# HDAC3 inh = inhibitors of human histone deacetylase 3; recombinant HDAC3, fluorogenic peptide/trypsin coupled, fluorescence; hit rate 0.15% among 320,000; AID 2718; inhibition, % at 8.3 µM; O15379; in the data active = inhibition above about 26%, passing the limit was not always enough
# FXN GAA850 act = activators of GAA850 frataxin (FXN) promoter | AID 540364 | activation, % at 6 µM | hit rate 0.56% among 360,000 | HEK293 lucGAA850 FXN promoter luciferase reporter, 24 h; percent of 10 µM SAHA response;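 active = activation above the average of all compounds screened plus 3 SD, cutoff fixed separately per campaign, cut at about 7.5% in these data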;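 note: 0% = DMSO wells and 100% = 10 µM SAHA wells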
# SENP1 FRET inh = SENP1 (human) catalytic domain inhibition | Q9P0U3 | inhibition, % at 10 µM | recombinant SENP1 catalytic domain, CyPet-SUMO1-YPet FRET cleavage | AID 624204 | hit rate 0.21% among 360,000;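 active = inhibition at least 30% at 10 µM, raw YFP signal under a set limit, fluorescence ratio 0.5 to 1.5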;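 note: 0% = enzyme with DMSO and 100% = no enzyme wells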
#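 Assay system: hSENP1 catalytic domain, recombinant. Amount: SENP1 enzyme, 20 pM final. Schedule: 50 min reaction, RT, dark. Technique: FRET, CFP and YFP emission. Control set: no-enzyme wells low, DMSO-plus-enzyme wells high control.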
# AHR act = activators of human aryl hydrocarbon receptor; hit rate 2.5% among 320,000; activation, % at 5 µM; AHR-responsive luciferase reporter cells, luminescence; P35869; in the data active = activation above about 47%;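 note: 0% = vehicle wells and 100% = reference agonist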
# Target sequence (P35869 whole entry, looked up): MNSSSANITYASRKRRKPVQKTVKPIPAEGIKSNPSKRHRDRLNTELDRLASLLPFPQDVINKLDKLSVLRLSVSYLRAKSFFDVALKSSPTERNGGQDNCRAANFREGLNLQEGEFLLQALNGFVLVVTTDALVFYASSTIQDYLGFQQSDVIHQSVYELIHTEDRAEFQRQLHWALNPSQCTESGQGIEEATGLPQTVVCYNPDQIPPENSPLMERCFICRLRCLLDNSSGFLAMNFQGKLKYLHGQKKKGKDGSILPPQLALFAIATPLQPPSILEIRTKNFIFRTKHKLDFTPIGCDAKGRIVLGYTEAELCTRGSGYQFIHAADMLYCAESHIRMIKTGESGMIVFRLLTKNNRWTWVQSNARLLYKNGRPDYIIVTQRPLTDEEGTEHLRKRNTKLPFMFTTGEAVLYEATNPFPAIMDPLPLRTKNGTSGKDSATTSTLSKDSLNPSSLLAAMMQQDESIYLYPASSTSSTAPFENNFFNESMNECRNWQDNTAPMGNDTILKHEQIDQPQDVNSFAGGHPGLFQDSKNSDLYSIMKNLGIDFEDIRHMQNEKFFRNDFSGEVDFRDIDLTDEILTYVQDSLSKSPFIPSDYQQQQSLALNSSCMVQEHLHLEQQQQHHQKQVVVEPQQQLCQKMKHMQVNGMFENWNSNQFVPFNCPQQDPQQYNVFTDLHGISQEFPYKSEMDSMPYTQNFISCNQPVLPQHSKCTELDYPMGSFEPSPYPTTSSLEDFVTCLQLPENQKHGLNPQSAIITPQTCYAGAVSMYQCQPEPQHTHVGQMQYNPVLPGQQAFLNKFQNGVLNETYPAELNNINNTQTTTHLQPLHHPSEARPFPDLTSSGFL
# CTSL1 counter = cathepsin L1 inhibition, PFM18AAP counter-screen | recombinant F. hepatica cathepsin L1, Z-Leu-Arg-MCA fluorescence | inhibition, % at 5.96 µM | hit rate 0.49% among 300,000;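 active = inhibition above the mean of all tested compounds plus 3 SD, set per screening campaign, cut at about 17% in these data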;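 note: 0% = plate median of test compound wells and 100% = 1 µM Z-Phe-Ala-diazomethylketone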
# M18AAP inhibitor = blocks P. falciparum M18 aspartyl aminopeptidase. inhibition, % at 7.35 µM. hit rate 1.2% among 290,000. recombinant PfM18AAP, H-Glu-NHMec fluorogenic cleavage;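 active = inhibition above the campaign mean inhibition over all tested compounds plus 3 SD, cut at about 28% in these data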;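 note: 0% = plate median of test compound wells and 100% = 2 mM ZnCl2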
# GAA30 counter = GAA30 FXN promoter activation counter-screen; shares compounds with FXN GAA850 act; HEK293 lucGAA30 FXN promoter luciferase, 24 h; DMSO = 0%, 5 µM ipriflavone = 100%; activation, % at 6 µM; hit rate 66% among 1,900; AID 588350;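 active = mean activation above the mean of solvent-only control wells plus 3 SD, cut at about 22% in these data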;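 note: counterscreen of GAA850 promoter hits where activity marks nonselective or luminescence artifacts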
# GAA850 confirm = confirmation of GAA850 frataxin (FXN) promoter activators; hit rate 86% among 1,900; HEK293 lucGAA850 FXN promoter luciferase reporter, 24 h; 100% = activation by SAHA; activation, % at 6 µM; shares compounds with FXN GAA850 act;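 active = mean activation above a set limit taken from the primary screen, cut at about 8% in these data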;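 note: 0% = DMSO wells and 100% = 10 µM SAHA wells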
# An asterisk follows results filed as active; ? = inconclusive; / = not tested or not shown. Hits are enriched below; roughly 4.2% of the tested compounds scored in any of these assays.
SMILES,HDAC3 inh,FXN GAA850 act,SENP1 FRET inh,AHR act,CTSL1 counter,M18AAP inhibitor,GAA30 counter,GAA850 confirm
COc1ccc(-c2ccc(C(=O)Nc3ccc4c(c3)OCO4)c3occc23)c(C)c1,/,2,-1,/,/,/,/,/
Cc1cc(Br)c2c(c1)/C(=C/C(=O)c1cccs1)C(=O)N2,3,9.7*,2,21,1,18,17,22*
c1ccc(-c2csc(-c3ccncc3)n2)cc1,-4,6,0,6,0,-5,/,/
O=C1CC(c2ccccc2Cl)c2c(sc3c(=O)[nH]c(CCl)nc23)N1 (centres undefined),4,/,/,1,-3,2,/,/
O=[N+]([O-])c1cccc(N/N=C/c2cccc(O)c2O)c1,-2,8.7*,2,15,0,42*,67*,30*
CC1CCN(c2nnc(NC(=O)Cn3c(=O)oc4ccccc43)s2)CC1,-9,15*,0,0,-1,5,8,2
Cc1c(CCOC(=O)CC23CC4CC(CC(C)(C4)C2)C3)sc[n+]1CC(=O)c1ccccc1,/,9.7*,1,-1,3,-1,12,14*
CCCCCCCCCCCCCCCC[n+]1cccc2ccccc21,?,-7,2,-8,1,2,/,/
O=C(O)c1ccc(N/N=C/c2ccnc3ccccc23)cc1,5,9.3*,-39,23,4,-8,93*,32*
CS(=O)(=O)NCCCNc1ccc(Cl)cc1[N+](=O)[O-],1,1,3,2,4,1,/,/
O=C(CSc1nc2[nH]ncc2c(=O)[nH]1)N1CCCC1,-5,1,-1,-2,-4,19,/,/
CCN(CC)C(=O)C1=C(C)N(CCCOC)C(=O)C(CC(=O)NCCCCc2ccccc2)C1 (centres undefined),/,2,1,/,/,/,/,/
Cc1nc(-c2nc(-c3c(C(=O)NN)noc3C)cs2)cs1,-2,8.3*,1,14,1,13,88*,27*
Clc1ccc(-c2csc(-c3cccnc3)n2)s1,3,3,-9,34,8,1,/,/
CC(=O)c1cnc2c(-c3ccc(Cl)cc3)cnn2c1C,0,0,3,-2,6,-7,/,/
COc1ccc(Nc2cnn(-c3nc4ccccc4s3)c(=O)c2Cl)cc1,-2,20*,1,16,-2,5,31*,39*
Cc1ccc(S(=O)(=O)NCc2ccc(C(=O)NCCN(Cc3ccccc3)C(C)C)cc2)cc1,-2,3,0,1,3,4,/,/
CCOC(=O)c1ccc(N2Cc3ccccc3C2=NC(=O)c2cccs2)cc1,/,9.3*,-1,/,/,1,53*,23*
O=C(Oc1c(-c2ccccc2)oc2ccccc2c1=O)c1ccccc1,1,13*,1,1,0,0,45*,19*
CCCCOc1ccc(C2=NNC(=O)CC2)cc1,4,10*,3,3,-1,0,42*,15*
COc1ccc(Nc2ccc3c(c2)=NC2(CCCCC2)[N+]=3[O-])cc1,?,17*,15,10,-1,12,50*,106*
CCOC(=O)c1c(/N=C/c2cc([N+](=O)[O-])ccc2O)sc(C)c1C,-7,1,4,5,4,26,/,/
CN(C)c1ccc(/C=C/c2nnnn2-c2ccccc2)cc1,-6,8.3*,-30,8,1,4,125*,38*
c1cncc(-c2nc3ccccc3s2)c1,-3,7.7*,4,41,-7,-2,86*,28*
C1C2CC3C1C3C2=NN=C1C2CC3C(C2)C13,/,1,2,/,/,/,/,/
SMILES,HDAC3 inh,FXN GAA850 act,SENP1 FRET inh,AHR act,CTSL1 counter,M18AAP inhibitor,GAA30 counter,GAA850 confirm
CC(C)c1ccc(NC(=O)c2cccc(Br)c2)cc1,-3,8.2*,3,43,-6,0,110*,49*
C=CCOC(=O)Nc1nc(CCNC(=O)OC(C)(C)C)c(C(=O)O)s1,/,/,-1,/,/,/,/,/
COc1ccc(OC)c(Nc2nnc(C)c(=O)[nH]2)c1,?,/,/,11,-4,6,/,/
O=C(/C=C/c1ccccc1[N+](=O)[O-])c1ccc(F)cc1,-2,8.5*,0,8,7,-6,57*,25*
Cc1cc(C)nc(N2N=C(C(C)(C)C)CC2=O)n1,6,16*,1,5,-2,17,21,8.0*
CCN(Cc1ccc(OC)c(F)c1)C(=O)c1cc2ccccc2o1,-8,8.5*,-6,-1,1,0,34*,17*
COc1cccc(/C=C/C(=O)c2ccc3c(c2)OCCO3)c1OC,5,7.9*,1,7,-3,-7,98*,39*
CCOC(=O)C1CCN(C(=O)COC(=O)/C=C/c2ccc([N+](=O)[O-])cc2)CC1,7,3,3,-1,/,/,/,/
CC(C)(C)c1cc(C(=O)N/N=C/c2ccco2)n[nH]1,9,8.3*,1,15,0,-6,73*,29*
CC[C@]12c3[nH]c4ccccc4c3CCN1C(=O)C(CC(=O)NCC13CC4CC(CC(C4)C1)C3)C[C@@H]2C(=O)N1CCN(C(=O)C2CC2)CC1 (some centres undefined),5,9.0*,0,-1,/,/,-10,3
Cc1cccc(N2CCN(C(C(=O)NCc3ccccc3)c3ccc(C(F)(F)F)cc3)CC2)c1C (centres undefined),/,/,-3,/,/,/,/,/
CCOc1nc(Nc2ccc(Cl)cc2)nc(OCC)n1,11,1,1,11,1,-3,/,/
CN(C)C(CNC(=O)CSc1nc2sc3c(c2c(=O)n1C)CCCC3)c1ccccc1 (centres undefined),2,7.9*,1,1,/,/,8,7.6*
NS(=O)(=O)c1cccc(NC(=O)Nc2ccccc2)c1,3,-1,-1,8,-3,-1,/,/
COc1ccc(C(=O)C2CCCN(C(=O)c3cccc(N4CCCC4=O)c3)C2)cc1OC (centres undefined),/,3,1,/,/,1,/,/
CCc1ccc(CN(Cc2cccnc2)C(=O)/C=C/c2ccc(OC)cc2)cc1,15,2,-53,3,0,6,/,/

# Source: PubChem (several laboratories)
